Results on two compounds are retold here after ChEMBL document CHEMBL4706595, “1,3-Oxazine-2-one derived dual-targeted molecules against replicating and non-replicating forms of Mycobacterium tuberculosis” (Eur J Med Chem, 2020).

In experiment [1] the test system is Mycobacterium tuberculosis. The experiment in a line: Inhibition of mycolic acid biosynthesis in Mycobacterium tuberculosis H37Ra assessed as reduction in alfa-mycolate production at 5XMIC incubated for 7 days by TLC analysis. Conditions: time 7 day. It is filed as functional.
In experiment [2] the test system is Mycobacterium tuberculosis. Put plainly: Inhibition of respiratory system in dormant Mycobacterium tuberculosis H37Ra assessed as reduction in ATP production at 20 to 80 ug/ml measured on day 3 to 9 following drug addition by microplate reader analysis. The format is functional. Particulars: dose 20-80 µg/ml, time 3-9 day.
The subject of experiment [3] is Mycobacterium tuberculosis. Put plainly: Antimycobacterial activity against dormant Mycobacterium tuberculosis H37Ra assessed as inhibition of bacterial growth at 30 ug/ml incubated for 10 days in presence of Vit-K2 measured following 27 days of culturing on agar plate […] relative to control. It is filed as functional. Particulars: dose 30 µg/ml; time 37 day. The essentials:
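Dormant H37Ra: 2×10⁶ bacteria/ml in sealed vials, 37 °C, 25 rpm. Cultures with compound (3 or 30 µg/ml) plus 1 mM Vit-K2 grown 10 days, then CFU counted on 7H10 agar after 27 days; comparison with 1 mM Vit-K2 set.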
In general terms: The colour change of resazurin is a common sign of viable cells or microbes.

Experiment [4] has as its system Mycolicibacterium smegmatis. The experiment in a line: Antimycobacterial activity against Mycobacterium smegmatis mc2155 assessed as inhibition of bacterial growth incubated for 48 hrs by broth microdilution method. The format is functional. Conditions: MC2 155. (In broth dilution the organism is exposed to a series of concentrations in liquid medium.)
For experiment [5], the system named is Mycobacterium tuberculosis. Put plainly: Antimycobacterial activity against Mycobacterium tuberculosis H37Rv ATCC 27294 assessed as inhibition of bacterial growth by agar plate dilution method. It is filed as functional. The essentials:
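MIC determined by agar plate dilution method; isoniazid and rifampin run as references.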

Experiment [6] concerns Mycobacterium tuberculosis. Put plainly: Antimycobacterial activity against replicating Mycobacterium tuberculosis H37Rv assessed as inhibition of bacterial growth incubated for 7 days by MABA assay. The format is functional. Conditions: time 7 day.
In experiment [7] the test system is Mycobacterium tuberculosis. The experiment in a line: Antimycobacterial activity against non-replicating Mycobacterium tuberculosis H37Rv expressing pFCA-LuxAB assessed as bacterial growth inhibition incubated for 10 days under anerobic condition by low oxygen recovery assay. Particulars: 240 h, time 10 day. It is filed as functional.
Experiment [8] relates to Mycobacterium tuberculosis. Put plainly: Inhibition of mycolic acid biosynthesis in Mycobacterium tuberculosis H37Ra assessed as reduction in keto-mycolate production at 5XMIC incubated for 7 days by TLC analysis. Conditions: time 7 day. The format is functional.
Experiment [9] deals with Mycobacterium tuberculosis. Put plainly: Inhibition of mycolic acid biosynthesis in Mycobacterium tuberculosis H37Ra assessed as reduction in methoxy-mycolate production at 5XMIC incubated for 7 days by TLC analysis. Conditions: time 7 day. The format is functional.
Experiment [10] is described as follows: Inhibition of Mycobacterium smegmatis mc2155 menG assessed as inhibition of 2-methyl-3-(3,7,11-trimethyldodeca-2,6,10-trienyl)naphthalene-1,4-dione formation using 2-(3,7,11-trimethyldodeca-2,6,10-trienyl)naphthalene-1,4-dione as substrate incubated for 3 hrs in presence of SAM by HPLC analysis. The arrangement: species or system Mycolicibacterium smegmatis MC2 155.

A short description of experiment [11]: Inhibition of Mycobacterium tuberculosis H37Ra menG assessed as inhibition of 2-methyl-3-(3,7,11-trimethyldodeca-2,6,10-trienyl)naphthalene-1,4-dione formation using 2-(3,7,11-trimethyldodeca-2,6,10-trienyl)naphthalene-1,4-dione as substrate incubated for 3 hrs in presence of SAM by HPLC analysis.
The nature of experiment [12]: Cytotoxicity against human PBMC assessed as reduction in cell growth after 72 hrs by MTT assay. The format is tissue-based. A general note: Tetrazolium assays rely on reduction of a dye to a coloured formazan, in cell work by metabolically active cells.
The test system of experiment [13] is Mycobacterium tuberculosis. The experiment in a line: Antimycobacterial activity against replicating Mycobacterium tuberculosis H37Ra assessed as inhibition of bacterial growth incubated for 7 days by MABA assay. It is filed as functional. Conditions: time 7 day.

Each structure is given as a SMILES string. ≈ marks a conversion by molar mass, not a printed value. Calls of active or inactive are those of the source. The calls are words filed in the database; no cut-off is given here.

Take `CC(C)=CCC/C(C)=C/CC/C(C)=C/COc1ccc(C(=O)OCCCOc2cccc(Nc3nc4ccccc4c(=O)o3)c2)cc1`: the “inhibition (INH)” value in experiment [1], in [8] and in experiment [9] was 100% each time. The inhibition entry in [2] is “Active”. The “fold change (FC)” value in [3] came out at 4.1. Besides, the MIC (as a rule, the lowest concentration found to suppress growth) in [4] was 3.2 µg/mL (≈ 5.03 µM); in [5], 2.9 µg/mL (≈ 4.55 µM); in experiment [6], 2.97 µg/mL (≈ 4.66 µM); in experiment [7], 2.15 µg/mL (≈ 3.38 µM); in experiment [13] it was 2.71 µg/mL (≈ 4.26 µM). Also, the concentration for half-maximal inhibition (IC50) (commonly the concentration that inhibits the measured activity by half) turned out to be 10.88 µg/mL in experiment [10], 6.25 µg/mL in [11] and 169 µg/mL (≈ 266 µM) in experiment [12].
As for `CC(C)=CCC/C(C)=C/COc1ccc(C(=O)OCCCOc2cccc(Nc3nc4ccccc4c(=O)o3)c2)cc1`, the “inhibition (INH)” value in experiment [1], in experiment [8] and in experiment [9] was 100% in each case. The “fold change (FC)” value in experiment [3] is given as 2.9. The MIC came to 6.3 µg/mL (≈ 11.1 µM) in experiment [4]; 3.5 µg/mL (≈ 6.15 µM) in experiment [5]; 3.48 µg/mL (≈ 6.12 µM) in [6]; 2.94 µg/mL (≈ 5.17 µM) in [7]; 3.93 µg/mL (≈ 6.91 µM) in experiment [13]. The 50% inhibitory concentration (IC50) in experiment [10] was found to be 11.76 µg/mL; in experiment [11], 9.11 µg/mL; in [12], 134 µg/mL (≈ 236 µM).
